Measurements: PMC2805153 (Molecular cancer therapeutics, 2009)
Entries after “also recorded” stand apart in the source; their conditions may differ.

How the values were obtained:
[1] = tested on: human breast tumor cells; experiment: Growth assay, breast tumor cells in general; assay type: cell-based; conditions: SK-BR-3 and MDA-MB-231 breast tumor cells, 72 hours of treatment
How it was run: (§1)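 SK-BR-3 and MDA-MB-231 cells were grown in RPMI 1640 with 1.5% FBS at 37°C and 5% CO2, seeded at 5,000/well, and rested 18–24 h. Test compound or vehicle was added for 72 h (DMSO ≤0.2%). CellTiter-Glo ATP luminescence gave viable cells.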

[2] = tested on: MDA-MB-231 breast tumor cells; experiment: Growth assay; assay type: cell-based, human
How it was run: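 MDA-MB-231 cells went into RPMI 1640 with 1.5% FBS at 5,000/well and rested 18–24 h. Optional 1 h pretreatment with NOR-3 came next, then test compound or vehicle for 72 h (DMSO ≤0.2%). Viable cells were read as ATP luminescence (CellTiter-Glo).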

[3] = molecular target: PDE5A (Homo sapiens, UniProt O76074); experiment: Recombinant PDE isozyme IMAP FP assay; assay type: biochemical
How it was run: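 Commercial recombinant PDE isozyme at 0.25 mg/mL, preincubated with test compound 30 min at 30°C. Substrate mix of 25 nM each fluorescein-cAMP and TAMRA-cGMP then added for 90 min at 30°C, with cAMP and cGMP hydrolysis read together. Binding reagent stops reaction; IMAP fluorescence polarization read. DMSO ≤2%. IC50 from 10 concentrations, ≥2 replicates each, versus vehicle, four-parameter logistic fit; experiments repeated at least twice.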

[4] = tested on: PDE activity in SK-BR-3 and MDA-MB-231 cell lysates; experiment: IMAP FP PDE assay in tumor cell lysates; assay type: biochemical, human; conditions: for inhibition of cGMP hydrolysis: tumor cell lysates, TAMRA-cGMP substrate
[5] = molecular target: PDE8A (Homo sapiens, UniProt O60658); experiment: Recombinant PDE isozyme IMAP FP assay; assay type: biochemical; conditions: cAMP substrate; SS tested up to 200 μM
[6] = tested on: PDE activity in HMEC lysates; experiment: IMAP FP PDE assay in HMEC lysates; assay type: biochemical, human
How it was run: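 HMEC were lysed in ice-cold buffer (20mM Tris-acetate, 5mM Mg acetate, 1mM EGTA, 0.8% Triton X-100, 50mM NaF, protease inhibitors, pH 7.4) and cleared at 10,000g, 10 min, 4°C. Lysate at 0.25 mg/mL was preincubated with test compound 30 min at 30°C. Substrate was 25 nM each Fl-cAMP and TAMRA-cGMP, run 90 min at 30°C. Reactions were stopped with IMAP binding reagent and read by FP (DMSO ≤2%). IC50 came from 10 concentrations, ≥2 replicates.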

[7] = tested on: ZR75-1 breast tumor cells; experiment: Growth assay; assay type: cell-based; conditions: Homo sapiens, ZR-75-1, 72 h, read-out: growth inhibition IC50
How it was run: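 Cells seeded at 5,000/well were rested 18–24 h, then treated with test compound or vehicle for 72 h (DMSO ≤0.2%). Growth was scored as viable-cell ATP luminescence (CellTiter-Glo) against vehicle.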

[8] = tested on: SK-BR-3 breast tumor cells; experiment: Growth assay; assay type: cell-based; conditions: Homo sapiens, SK-BR-3, 72 h, read-out: growth inhibition IC50
How it was run: as §1

[9] = molecular target: PDE10A (Homo sapiens, UniProt Q9Y233); experiment: Recombinant PDE isozyme IMAP FP assay; assay type: biochemical; conditions: SS tested up to 200 μM
[10] = tested on: MDA-MB-231, SKBR3, and ZR75-1 cells; experiment: Caspase3/7 Glo apoptosis assay; assay type: cell-based, human; conditions: 100 μM, 5 hours
How it was run: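 MDA-MB-231 and SK-BR-3 cells were kept in RPMI 1640 with 10% FBS, with serum cut to 1.5% FBS for the assay, at 37°C and 5% CO2. Cells were seeded at 10,000/well, rested 18–24 h, then given test compound or vehicle (DMSO ≤0.2%). Caspase 3/7 activation was read as luminescence from Caspase3/7 Glo substrate cleavage.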

[11] = tested on: PKG (VASP phosphorylation) in MDA-MB-231 cells; experiment: VASP Ser239 phosphorylation western blot; assay type: cell-based, human
How it was run: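 MDA-MB-231 cells were treated with test compound across doses and times, then lysed in Tris-acetate/Triton X-100/NaF buffer at pH 7.4. Lysate (30 μg protein) was separated by 12% SDS-PAGE and transferred to nitrocellulose, blocked in 5% BSA in TBS-0.05% Tween-20. Blots were probed for phospho-VASP Ser239 and total VASP with HRP secondaries and detected by chemiluminescence on film.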

[12] = tested on: HMEC; experiment: Intracellular cGMP assay; assay type: cell-based, human; conditions: 30 minutes of treatment
How it was run: (§2)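 Cells were seeded at 1×10^6 per 10 cm dish: HMEC in MEGM, MDA-MB-231 in RPMI 1640 with 1.5% FBS. After 48 h they were exposed to test compound or vehicle for 30 min, then lysed. Intracellular cGMP was measured by direct competitive EIA, optical density at 630 nm.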

[13] = molecular target: PDE11A (Homo sapiens, UniProt Q9HCR9); experiment: Recombinant PDE isozyme IMAP FP assay; assay type: biochemical; conditions: SS tested up to 200 μM
[14] = molecular target: PDE4A (Homo sapiens, UniProt P27815); experiment: Recombinant PDE isozyme IMAP FP assay; assay type: biochemical; conditions: cAMP substrate; SS tested up to 200 μM
[15] = molecular target: PDE6C (Homo sapiens, UniProt P51160); experiment: Recombinant PDE isozyme IMAP FP assay; assay type: biochemical; conditions: cGMP substrate; SS tested up to 200 μM
[16] = molecular target: PDE9A (Homo sapiens, UniProt O76083); experiment: Recombinant PDE isozyme IMAP FP assay; assay type: biochemical; conditions: cGMP substrate; SS tested up to 200 μM
[17] = molecular target: PDE7A (Homo sapiens, UniProt Q13946); experiment: Recombinant PDE isozyme IMAP FP assay; assay type: biochemical; conditions: cAMP substrate; SS tested up to 200 μM
[18] = tested on: breast tumor cells; experiment: Cell cycle distribution; assay type: cell-based, human; conditions: conditions of the growth assays, data not shown
[19] = tested on: breast tumor cells; experiment: TUNEL labeling; assay type: cell-based, human; conditions: data not shown
[20] = tested on: HMEC; experiment: Caspase3/7 Glo apoptosis assay; assay type: cell-based, human; conditions: 5 hours, staurosporine 1μM positive control
How it was run: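 HMEC grown in MEGM complete medium were seeded at 10,000 cells/well and left 18–24 h. They were then exposed to test compound or vehicle (DMSO ≤0.2%), with 1μM staurosporine as positive control. Apoptosis was read as Caspase3/7 Glo luminescence from cleavage of a caspase 3/7 substrate.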

[21] = tested on: normal human mammary epithelial cells (HMEC); experiment: Growth assay; assay type: cell-based; conditions: 72 h, read-out: growth inhibition IC50
How it was run: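 Primary normal mammary epithelial cells were grown in MEGM complete medium and seeded at 5,000/well. After 18–24 h they received test compound or vehicle for 72 h (DMSO ≤0.2%). ATP-based luminescence (CellTiter-Glo) measured viable cells.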

[22] = tested on: MDA-MB-231 cells; experiment: Intracellular cGMP assay; assay type: cell-based, human
How it was run: as §2

[23] = tested on: COX-1; conditions: read-out: IC50 to inhibit COX-1; cited from earlier work
[24] = MDA-MB-231, 30 minutes of treatment
[25] = breast tumor cells, line not given

Chain of PDE11A (Q9HCR9 whole entry): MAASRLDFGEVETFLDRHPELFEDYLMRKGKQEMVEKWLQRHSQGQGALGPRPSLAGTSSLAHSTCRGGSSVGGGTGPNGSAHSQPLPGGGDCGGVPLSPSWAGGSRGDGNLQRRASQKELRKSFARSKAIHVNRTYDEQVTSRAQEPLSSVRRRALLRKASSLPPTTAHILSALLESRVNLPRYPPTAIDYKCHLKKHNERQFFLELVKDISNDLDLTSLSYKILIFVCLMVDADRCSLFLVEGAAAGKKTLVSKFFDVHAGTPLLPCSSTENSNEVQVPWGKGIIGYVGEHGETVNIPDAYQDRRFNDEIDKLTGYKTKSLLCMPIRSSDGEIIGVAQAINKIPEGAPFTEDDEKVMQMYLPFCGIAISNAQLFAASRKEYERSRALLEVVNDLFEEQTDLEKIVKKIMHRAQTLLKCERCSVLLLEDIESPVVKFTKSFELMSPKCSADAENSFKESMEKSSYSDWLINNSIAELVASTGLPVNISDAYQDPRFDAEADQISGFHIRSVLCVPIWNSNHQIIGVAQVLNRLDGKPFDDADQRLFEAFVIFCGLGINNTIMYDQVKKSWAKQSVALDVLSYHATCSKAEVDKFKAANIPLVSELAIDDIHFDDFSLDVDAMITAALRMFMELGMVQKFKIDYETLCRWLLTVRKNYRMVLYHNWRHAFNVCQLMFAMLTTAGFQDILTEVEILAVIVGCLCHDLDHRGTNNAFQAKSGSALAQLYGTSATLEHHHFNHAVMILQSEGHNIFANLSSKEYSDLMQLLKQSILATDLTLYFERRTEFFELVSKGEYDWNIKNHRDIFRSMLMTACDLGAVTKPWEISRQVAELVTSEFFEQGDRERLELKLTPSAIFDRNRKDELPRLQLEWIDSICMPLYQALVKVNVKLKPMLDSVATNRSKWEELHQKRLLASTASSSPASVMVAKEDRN
Chain of PDE10A (Q9Y233 290-1055 limits assumed): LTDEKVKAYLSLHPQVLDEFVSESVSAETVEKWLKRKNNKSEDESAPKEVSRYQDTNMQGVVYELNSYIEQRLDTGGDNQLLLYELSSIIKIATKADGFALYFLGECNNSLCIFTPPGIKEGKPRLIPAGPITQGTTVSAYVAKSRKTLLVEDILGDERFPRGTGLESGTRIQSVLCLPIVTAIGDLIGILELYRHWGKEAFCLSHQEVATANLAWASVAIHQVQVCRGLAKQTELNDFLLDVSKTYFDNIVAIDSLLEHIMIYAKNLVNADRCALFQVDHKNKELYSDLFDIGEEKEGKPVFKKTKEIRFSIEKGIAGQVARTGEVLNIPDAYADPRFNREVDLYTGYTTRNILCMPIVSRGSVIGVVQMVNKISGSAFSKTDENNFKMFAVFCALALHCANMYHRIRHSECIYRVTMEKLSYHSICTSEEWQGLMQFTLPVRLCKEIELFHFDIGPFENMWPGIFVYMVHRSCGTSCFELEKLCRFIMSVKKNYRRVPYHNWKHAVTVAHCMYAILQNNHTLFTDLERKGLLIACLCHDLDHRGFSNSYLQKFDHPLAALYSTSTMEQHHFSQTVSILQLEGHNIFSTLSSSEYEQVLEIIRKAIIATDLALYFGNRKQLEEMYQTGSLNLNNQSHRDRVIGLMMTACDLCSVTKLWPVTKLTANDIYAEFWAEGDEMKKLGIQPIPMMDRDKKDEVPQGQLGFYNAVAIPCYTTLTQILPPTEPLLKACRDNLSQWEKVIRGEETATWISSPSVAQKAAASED
Chain of PDE8A (O60658 whole entry): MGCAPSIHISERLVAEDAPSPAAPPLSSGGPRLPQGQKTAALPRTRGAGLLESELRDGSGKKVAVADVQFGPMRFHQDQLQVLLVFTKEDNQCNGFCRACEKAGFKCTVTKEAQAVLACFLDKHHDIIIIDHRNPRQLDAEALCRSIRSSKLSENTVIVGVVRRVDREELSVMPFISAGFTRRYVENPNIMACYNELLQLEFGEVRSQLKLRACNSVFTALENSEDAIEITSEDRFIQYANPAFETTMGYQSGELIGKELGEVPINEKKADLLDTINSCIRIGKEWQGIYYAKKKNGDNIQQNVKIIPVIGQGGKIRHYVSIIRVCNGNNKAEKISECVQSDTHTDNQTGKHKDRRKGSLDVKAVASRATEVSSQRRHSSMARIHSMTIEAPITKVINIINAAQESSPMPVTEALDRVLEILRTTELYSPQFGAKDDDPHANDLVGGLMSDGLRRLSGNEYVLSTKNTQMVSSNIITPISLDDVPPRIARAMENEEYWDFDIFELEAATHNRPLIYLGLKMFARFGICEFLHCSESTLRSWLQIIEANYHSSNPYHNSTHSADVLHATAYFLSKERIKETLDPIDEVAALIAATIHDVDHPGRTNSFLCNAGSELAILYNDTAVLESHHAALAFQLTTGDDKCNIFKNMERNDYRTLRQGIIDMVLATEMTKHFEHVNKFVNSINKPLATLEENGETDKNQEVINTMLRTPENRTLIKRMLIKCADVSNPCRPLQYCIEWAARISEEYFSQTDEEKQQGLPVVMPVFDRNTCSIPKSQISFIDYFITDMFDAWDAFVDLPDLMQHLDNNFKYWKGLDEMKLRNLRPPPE
Chain of PDE6C (P51160 whole entry): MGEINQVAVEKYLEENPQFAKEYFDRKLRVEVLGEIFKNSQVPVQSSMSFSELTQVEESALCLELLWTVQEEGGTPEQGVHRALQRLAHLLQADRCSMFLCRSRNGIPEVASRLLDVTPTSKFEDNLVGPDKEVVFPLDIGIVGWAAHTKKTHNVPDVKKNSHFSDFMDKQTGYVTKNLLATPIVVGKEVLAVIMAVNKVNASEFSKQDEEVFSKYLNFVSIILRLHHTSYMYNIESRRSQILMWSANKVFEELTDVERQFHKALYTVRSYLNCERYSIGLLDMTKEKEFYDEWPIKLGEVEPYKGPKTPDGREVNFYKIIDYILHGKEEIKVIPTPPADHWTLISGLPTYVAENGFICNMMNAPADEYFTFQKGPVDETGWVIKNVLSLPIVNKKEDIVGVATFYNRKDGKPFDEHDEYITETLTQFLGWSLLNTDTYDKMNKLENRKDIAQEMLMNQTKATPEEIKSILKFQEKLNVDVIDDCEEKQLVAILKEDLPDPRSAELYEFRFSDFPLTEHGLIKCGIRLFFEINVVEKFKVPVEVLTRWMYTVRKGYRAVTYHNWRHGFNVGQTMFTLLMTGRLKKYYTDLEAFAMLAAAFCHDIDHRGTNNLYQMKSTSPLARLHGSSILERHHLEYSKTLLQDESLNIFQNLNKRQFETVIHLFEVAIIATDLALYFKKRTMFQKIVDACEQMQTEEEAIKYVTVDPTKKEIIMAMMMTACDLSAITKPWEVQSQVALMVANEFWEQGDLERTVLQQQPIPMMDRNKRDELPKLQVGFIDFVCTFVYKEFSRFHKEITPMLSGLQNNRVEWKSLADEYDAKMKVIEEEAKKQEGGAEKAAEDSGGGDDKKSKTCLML
Chain of PDE9A (O76083 whole entry): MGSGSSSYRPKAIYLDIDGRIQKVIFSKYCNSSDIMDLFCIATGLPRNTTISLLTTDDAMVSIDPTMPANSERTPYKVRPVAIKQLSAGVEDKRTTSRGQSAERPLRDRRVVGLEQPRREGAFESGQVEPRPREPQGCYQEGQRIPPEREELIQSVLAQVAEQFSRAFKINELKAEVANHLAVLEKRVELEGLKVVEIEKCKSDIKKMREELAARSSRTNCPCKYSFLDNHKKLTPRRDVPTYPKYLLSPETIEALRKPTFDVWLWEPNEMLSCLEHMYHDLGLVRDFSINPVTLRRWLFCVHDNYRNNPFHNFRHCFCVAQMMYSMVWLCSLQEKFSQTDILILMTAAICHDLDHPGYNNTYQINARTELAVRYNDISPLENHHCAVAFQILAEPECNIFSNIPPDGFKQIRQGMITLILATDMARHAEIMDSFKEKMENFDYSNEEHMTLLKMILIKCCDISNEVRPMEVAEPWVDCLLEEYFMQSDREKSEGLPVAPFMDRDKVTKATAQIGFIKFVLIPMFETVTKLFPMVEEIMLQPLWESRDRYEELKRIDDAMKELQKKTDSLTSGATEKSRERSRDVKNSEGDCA
Chain of PDE7A (Q13946 whole entry): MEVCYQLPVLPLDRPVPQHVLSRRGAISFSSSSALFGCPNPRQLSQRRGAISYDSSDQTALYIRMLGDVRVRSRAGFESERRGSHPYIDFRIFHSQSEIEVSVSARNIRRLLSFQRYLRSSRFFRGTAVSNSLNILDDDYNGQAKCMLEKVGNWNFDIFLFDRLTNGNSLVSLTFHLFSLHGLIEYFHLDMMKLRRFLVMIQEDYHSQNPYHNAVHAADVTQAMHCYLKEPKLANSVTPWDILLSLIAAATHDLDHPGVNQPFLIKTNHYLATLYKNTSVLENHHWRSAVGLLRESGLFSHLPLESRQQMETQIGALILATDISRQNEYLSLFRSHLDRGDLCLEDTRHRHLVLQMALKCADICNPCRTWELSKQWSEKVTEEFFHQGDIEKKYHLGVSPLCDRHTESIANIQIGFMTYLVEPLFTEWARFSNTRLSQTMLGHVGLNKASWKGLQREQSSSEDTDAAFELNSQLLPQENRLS

In the case of `CCCCCC[C@@H]([C@@H](C)O)n1cnc2c(N)ncnc21` (racemic) [EHNA], the “tumor cell growth inhibitory activity” value [1] is reported as “none were found to be active”.

For `CC/C(=C\C(=N/O)C(N)=O)C(C)[N+](=O)[O-]` (racemic) [NOR-3, (±)-(E)-Ethyl-2-((E)-hydroxyimino)-5-nitro-3-hexenamide], the “tumor cell growth inhibitory activity” value [1] was “inhibited the growth”.

In the case of `COCc1nc2c([nH]1)c(=O)n(C)c(=O)n2CC(C)C` [8-methoxymethyl-IBMX], the “tumor cell growth inhibitory activity” value [1] is reported as “none were found to be active”.

With `CC(C)Cn1c(=O)n(C)c(=O)c2[nH]cnc21` [IBMX, 3-Isobutyl-1-methylxanthine] the “tumor cell growth inhibitory activity” value [1] was “none were found to be active”.

For `O=C1C(Nc2ccccc2)=CC(=O)c2ncccc21` [LY83583], the “effect on sensitivity to growth inhibition by doxorubicin” value ([2]; MDA-MB-231, control experiment, data not shown) was “ineffective”.

In the case of `Clc1cccc(Nc2nnc(-c3ccccc3)c3ccccc23)c1` [MY5445, 1-(3-chloroanilino)-4-phenylphthalazine], the IC50 [3] is reported as 14.3 µM and the “tumor cell growth inhibitory activity” value [1] is reported as “inhibited breast tumor cell growth”.

With `CSc1ccc(/C=C2/C(C)=C(CC(=O)O)c3cc(F)ccc32)cc1` [SS, sulindac sulfide] the “inhibition of cAMP hydrolysis” value ([4]; breast tumor cell lysates, Fl-cAMP substrate) was “did not significantly affect”, the “inhibition of cGMP hydrolysis” value [4] was “inhibited cGMP hydrolysis” and the “IC50, cAMP hydrolysis by PDE8A” value [5] was “Inactive”. For the same molecule, the “inhibition of cAMP hydrolysis” value [6] was “did not affect”, the “inhibition of cGMP hydrolysis” value [6] was “did not affect” and the IC50 [7] was 76 µM. For the same molecule, the IC50 [8] was 59 µM, the “IC50, cAMP hydrolysis by PDE10A” value ([9]; cAMP substrate) was “Inactive” and the “IC50, cGMP hydrolysis by PDE10A” value ([9]; cGMP substrate) was “Inactive”. For the same molecule, the “increase in the activity of caspases 3 and 7 compared to vehicle” value [10] was 2-8 fold, the “change of growth inhibition IC50 after pre-treatment with GC activator NOR-3” value ([2]; 1 hour pretreatment with NOR-3, 72 hours of SS treatment) was “significant reduction in the IC50 value” and the IC50 ([2]; Homo sapiens, MDA-MB-231, 72 h, read-out: growth inhibition IC50) was 84 µM. For the same molecule, the “time at which VASP phosphorylation peaked” value ([11]; MDA-MB-231, 100 μM) was 1 h, the “concentration at which increases in VASP phosphorylation were apparent” value ([11]; MDA-MB-231, after 30 minutes of treatment) was […] and the “VASP phosphorylation at serine 239 (p-VASP levels)” value ([11]; MDA-MB-231, dose- and time-dependent) was “increased the levels of phosphorylated VASP”. The “increase of intracellular cGMP levels” value [12] was “failed to induce cGMP levels”, the “IC50, cAMP hydrolysis by PDE11A” value ([13]; cAMP substrate) was “Inactive” and the “IC50, cGMP hydrolysis by PDE11A” value ([13]; cGMP substrate) was “Inactive”. The “IC50, cAMP hydrolysis by PDE4A” value [14] was “Inactive”, the “IC50, cGMP hydrolysis by PDE6C” value [15] was “Inactive” and the “IC50, cGMP hydrolysis by PDE9A” value [16] was “Inactive”. The “IC50, cAMP hydrolysis by PDE7A” value [17] was “Inactive”, the “effect on cell cycle distribution” value [18] was “did not have a significant effect” and the TUNEL labeling [19] was “increased TUNEL labeling”. For the same molecule, the “activation of caspases 3 and 7” value [20] was “resistant”, the IC50 [21] was 163 µM and the “concentration at which cGMP levels peak” value [22, 24] was […]. For the same molecule, the “increase of intracellular cGMP levels” value [22, 24] was 2-3 fold and the IC50 [23] was […].

For `COc1cc2c(cc1OC)-c1c/c(=N\c3c(C)cc(C)cc3C)n(C)c(=O)n1CC2` [Trequinsin, trequinsin], the “tumor cell growth inhibitory activity” value [1] was “inhibited breast tumor cell growth”.

In the case of `OCCN(CCO)c1nc(N2CCCCC2)c2nc(N(CCO)CCO)nc(N3CCCCC3)c2n1` [dipyridamole], the “tumor cell growth inhibitory activity” value [1] is reported as “none were found to be active”.

With `C=C[C@@]1(C)CC(=O)[C@]2(O)[C@@]3(C)[C@@H](O)CCC(C)(C)[C@@H]3[C@H](O)[C@H](OC(C)=O)[C@@]2(C)O1` [forskolin] the “tumor cell growth inhibitory activity” value [1] was “no significant growth inhibitory activity”.

For `Cc1[nH]c(=O)c(C#N)cc1-c1ccncc1` [milrinone], the “tumor cell growth inhibitory activity” value [1] was “none were found to be active”.

In the case of `COc1ccc(C2CNC(=O)C2)cc1OC1CCCC1` (centres unmarked) [rolipram], the “tumor cell growth inhibitory activity” value [1] is reported as “none were found to be active”.

In the case of `CCCc1nn(C)c2c(=O)[nH]c(-c3cc(S(=O)(=O)N4CCN(C)CC4)ccc3OCC)nc12` [sildenafil], the “inhibition of cGMP hydrolysis” value [4] is reported as “inhibit the majority of cGMP PDE activity”, the PKG activation [11, 25] is reported as “unable to significantly increase intracellular cGMP levels or activate PKG” and the “increase of intracellular cGMP levels” value [22, 25] is reported as “unable to significantly increase intracellular cGMP levels”. For the same molecule, the “tumor cell growth inhibitory activity” value [1] was “none were found to be active; also recorded: unable to inhibit breast tumor cell growth”.

In the case of `CN[C@@H]1C[C@H]2O[C@@](C)([C@@H]1OC)n1c3ccccc3c3c4c(c5c6ccccc6n2c5c31)C(=O)NC4` [staurosporine], the “activation of caspases 3 and 7” value [20] is reported as “increased caspase activity”.

In the case of `CCCOc1ccccc1-c1nc2nn[nH]c2c(=O)[nH]1` [zaprinast], the “tumor cell growth inhibitory activity” value [1] is reported as “none were found to be active”.
